Measurements taken from ChEMBL document CHEMBL1132144, “Synthesis of 9-O-substituted derivatives of 9-hydroxy-5, 6-dimethyl-6H-pyrido[4,3-b]carbazole-1-carboxylic acid (2-(dimethylamino)ethyl)amide and their 10- and 11-methyl analogues with improved antitumor activity” (J Med Chem, 1999).
Several values for one entry are separate records, joined by “and”; a condition that tells them apart may be missing. Equal entries are not always repeated.

How the values were obtained:
B16 = experiment: Inhibition of murine B16 melanoma cell proliferation measured by the MTT assay; format: functional, cell-based; conditions: Mus musculus
In short: (§1)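 Murine L1210 leukemia and B16 melanoma cells were grown in RPMI 1640 with 10% fetal calf serum, 2 mM L-glutamine, penicillin/streptomycin and 10 mM HEPES (pH 7.4). Cells were exposed to nine serial drug dilutions in triplicate for about four doubling times (L1210 48 h, B16 96 h), then read by microculture tetrazolium (MTT) assay. IC50 is the concentration halving optical density versus untreated controls, averaged over ≥2 independent experiments.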

L1210 = experiment: Inhibition of murine L1210 leukemia cell proliferation measured by the MTT assay; format: functional, cell-based; conditions: Mus musculus; in short: as §1
Mus musculus [1] = experiment: Long-term survivors among 7 mice infected with B16 melanoma, scored on day 90 at 10 mg/kg dose on day 1; format: functional
Mus musculus [2] = experiment: Long-term survivors among 7 mice infected with P388 leukemia, scored on day 60 at 10 mg/kg dose on day 1; format: functional
In short: (§2)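 B6D2F1 mice in groups of 6–7 received 10^6 P388 cells ip on day 0. Dihydrochloride salts dissolved in water were injected iv on day 1 or on days 1, 5 and 9, at three doses and then five. Read-outs were % T/C (median survival treated/control × 100) and long-term survivors on day 60, both at the optimal dose (no toxic death, weight loss <20%).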

Mus musculus [3] = experiment: Percent median survival time of mice injected with P388 leukemia, at a subcutaneous compound dose of 10 mg/kg on day 1; format: functional
Mus musculus [4] = experiment: Percent median survival time of mice injected with P388 leukemia, at a subcutaneous compound dose of 10 mg/kg on day 1, 5, 9; format: functional
Mus musculus [5] = experiment: Percent median survival time of mice injected with B16 melanoma, at a intraperitoneal compound dose of 5 mg/kg
Mus musculus [6] = experiment: Percent median survival time of mice injected with P388 leukemia, at a subcutaneous compound dose of 10 mg/kg; format: functional
Mus musculus [7] = experiment: Long-term survivors among 7 mice infected with P388 leukemia, scored on day 90 at 10 mg/kg dose; format: functional
Mus musculus [8] = experiment: Long-term survivors among 6 mice infected with P388 leukemia, scored on day 60 at 40 mg/kg dose; format: functional
In short: (§3)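 B6D2F1 mice in groups of 6–7 were inoculated ip on day 0 with 10^6 P388 cells. Dihydrochloride salts were dissolved in water and given iv on day 1 or on days 1, 5 and 9. Doses ranged from a low nontoxic dose to a toxic one. Long-term survivors were counted at day 60.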

Mus musculus [9] = experiment: Percent median survival time of mice intraperitoneally injected with P388 leukemia was determined from tested at 160 mg/kg at day1 dose to that of control; format: functional
In short: (§4)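 P388 leukemia in B6D2F1 mice (groups of 6–7), 10^6 cells inoculated ip on day 0. Dihydrochloride salts were dissolved in water and given iv on day 1 or on days 1, 5, 9. Three doses were tested, then five if active. %T/C = median survival treated/control × 100, reported at the optimal dose (no toxic death, weight loss <20%), from one or two representative experiments.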

Mus musculus [10] = experiment: Percent median survival time of mice intraperitoneally injected with P388 leukemia was determined from tested at 40 mg/kg at day1,5,9 dose to that of control; format: functional; conditions: route intraperitoneal; in short: as §4
Mus musculus [11] = experiment: Long-term survivors among 6 mice infected with P388 leukemia, scored on day 60 at 160 mg/kg dose; format: functional; in short: as §3
Mus musculus [12] = experiment: Percent median survival time of mice injected with B16 melanoma, at a intraperitoneal compound dose of 10 mg/kg
Mus musculus [13] = experiment: Long-term survivors among 7 mice infected with B16 melanoma, scored on day 90 at 40 mg/kg dose on day 1; format: functional
Mus musculus [14] = experiment: Long-term survivors among 7 mice infected with P388 leukemia, scored on day 60 at 40 mg/kg dose on day 1; format: functional; in short: as §2
Mus musculus [15] = experiment: Percent median survival time of mice injected with P388 leukemia, at a subcutaneous compound dose of 20 mg/kg; format: functional
Mus musculus [16] = experiment: Percent median survival time of mice injected with P388 leukemia, at a intravenous compound dose of 40 mg/kg
Mus musculus [17] = experiment: Percent median survival time of mice injected with B16 melanoma, at a intraperitoneal compound dose of 40 mg/kg
Mus musculus [18] = experiment: Long-term survivors among 6 mice infected with P388 leukemia, scored on day 90 at 20 mg/kg dose; format: functional
Mus musculus [19] = experiment: Percent median survival time of mice injected with B16 melanoma, at a intraperitoneal compound dose of 20 mg/kg
Mus musculus [20] = experiment: Long-term survivors among 7 mice infected with B16 melanoma, scored on day 90 at 20 mg/kg dose on day 1; format: functional
Mus musculus [21] = experiment: Long-term survivors among 7 mice infected with P388 leukemia, scored on day 60 at 20 mg/kg dose on day 1; format: functional; in short: as §2
Mus musculus [22] = experiment: Long-term survivors among 14 mice infected with P388 leukemia, scored on day 60 at 40 mg/kg dose on day 1; format: functional; in short: as §3
Mus musculus [23] = species on record: Mus musculus; experiment: Long-term survivors among 14 mice infected with B16 melanoma, scored on day 90 at optimal dose on days 1-9
Mus musculus [24] = experiment: Long-term survivors among 6 mice infected with P388 leukemia, scored on day 60 at 40 mg/kg dose on day 1, 5, 9; format: functional; in short: as §3
Mus musculus [25] = experiment: Long-term survivors among 6 mice infected with P388 leukemia, scored on day 60 at 60 mg/kg dose on day 1; format: functional; in short: as §3
Mus musculus [26] = experiment: Long-term survivors among 6 mice infected with B16 melanoma, scored on day 90 at 10 mg/kg dose
Mus musculus [27] = experiment: Percent median survival time of mice injected with P388 leukemia, at a intravenous compound dose of 60 mg/kg

## Cc1c2ccnc(C(=O)NCCN(C)C)c2cc2c3cc(OC(=O)Cc4ccccc4)ccc3n(C)c12
B16
  IC50: 22.3 nM
L1210
  IC50: 26.7 nM
Mus musculus [1]
  LTS: 0
Mus musculus [2]
  LTS: 0
Mus musculus [3]
  T/C: 125%
Mus musculus [4]
  T/C: 157%
Mus musculus [5]
  T/C: 147%

## Cc1c2ccnc(C(=O)NCCN(C)C)c2cc2c3cc(OC(=O)CCCCC4CCSS4)ccc3n(C)c12 (stereo not given)
B16
  IC50: 14 nM
L1210
  IC50: 118 nM
Mus musculus [1]
  LTS: 0
Mus musculus [2]
  LTS: 0
Mus musculus [6]; 10 mg/kg
  T/C: 118% and 129%
Mus musculus [5]
  T/C: 140%

## Cc1c2ccnc(C(=O)NCCN(C)C)c2cc2c3cc(OP(=O)(O)O)ccc3n(C)c12
B16
  IC50: 4.1 nM
L1210
  IC50: 50.5 nM
Mus musculus [7]
  LTS: 0
Mus musculus [8]
  LTS: 1
Mus musculus [9]
  T/C: 239%
Mus musculus [10]
  T/C: 405%
Mus musculus [11]
  LTS: 1
Mus musculus [12]
  T/C: 171%

## CCOC(=O)CCNC(=O)Oc1ccc2c(c1)c1cc3c(C(=O)NCCN(C)C)nccc3c(C)c1n2C
B16
  IC50: 5.7 nM
L1210
  IC50: 16.4 nM
Mus musculus [13]
  LTS: 0
Mus musculus [14]
  LTS: 0
Mus musculus [15]
  T/C: 95%
Mus musculus [16]
  T/C: 97%
Mus musculus [12]
  T/C: 115%

## CCCCCCCCCCCCNC(=O)Oc1ccc2c(c1)c1cc3c(C(=O)NCCN(C)C)nccc3c(C)c1n2C
B16
  IC50: 2300 nM
L1210
  IC50: 809 nM
Mus musculus [1]
  LTS: 0
Mus musculus [2]
  LTS: 0
Mus musculus [3]
  T/C: 104%
Mus musculus [4]
  T/C: 107%
Mus musculus [17]
  T/C: 133%

## Cc1c2ccnc(C(=O)NCCN(C)C)c2cc2c3cc(OS(C)(=O)=O)ccc3n(C)c12
B16
  IC50: 782 nM
L1210
  IC50: 868 nM
Mus musculus [18]
  LTS: 0
Mus musculus [8]
  LTS: 0
Mus musculus [9]
  T/C: 96%
Mus musculus [10]
  T/C: 106%
Mus musculus [11]
  LTS: 0
Mus musculus [19]
  T/C: 142%

## COC(=O)CCCC(=O)Oc1ccc2c(c1)c1cc3c(C(=O)NCCN(C)C)nccc3c(C)c1n2C
B16
  IC50: 7.1 nM
L1210
  IC50: 5.4 nM
Mus musculus [20]
  LTS: 0
Mus musculus [21]
  LTS: 0
Mus musculus [6]
  T/C: 158%
Mus musculus [15]
  T/C: 145%
Mus musculus [5]
  T/C: 144%

## CCCCCCCCCCCCCC(=O)Oc1ccc2c(c1)c1cc3c(C(=O)NCCN(C)C)nccc3c(C)c1n2C
B16
  IC50: 195 nM
L1210
  IC50: 215 nM
Mus musculus [22]
  LTS: 0
Mus musculus [6]
  T/C: 153%
Mus musculus [23]
  LTS: 1
Mus musculus [16]
  T/C: 176%
Mus musculus [12]
  T/C: 166%

## CC(=O)Oc1ccc2c(c1)c1cc3c(C(=O)NCCN(C)C)nccc3c(C)c1n2C
B16
  IC50: 6.1 nM
L1210
  IC50: 5.1 nM
Mus musculus [24]
  LTS: 0
Mus musculus [25]
  LTS: 1
Mus musculus [26]
  LTS: 0
Mus musculus [16]
  T/C: 275%
Mus musculus [27]
  T/C: 214%
Mus musculus [12]
  T/C: 182%
